Article PMC7740640 (Xenobiotica; the fate of foreign compounds in biological …, 2020)
Where “and” joins values, the source holds several entries; their conditions need not be identical. Equal entries are not always repeated.

How the values were obtained:
Format in all cases: in vitro ADME
CYP2C19 [1] = target: T1, CYP2C19 (Homo sapiens, UniProt P33261); assay: Projected involvement in C152 metabolism in HLM
How it was run: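 Calculated values, no new incubations. Each of seven C152-metabolizing P450s has a fractional content in the pooled HLM P450 pool (LC-MS/MS MRM). That fraction is multiplied by its Supersome Vmax (saturation) or by its rate at 30 μM C152 from Hill or Michaelis–Menten parameters. Expected participation (% TNR) is each normalized rate divided by the sum of all seven.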

CYP1A2 [2] = target: T2, CYP1A2 (Homo sapiens, UniProt P05177); assay: Formation of C151 from C152; conditions: SS(1A2)
T2 sequence (P05177 2-516 limits assumed): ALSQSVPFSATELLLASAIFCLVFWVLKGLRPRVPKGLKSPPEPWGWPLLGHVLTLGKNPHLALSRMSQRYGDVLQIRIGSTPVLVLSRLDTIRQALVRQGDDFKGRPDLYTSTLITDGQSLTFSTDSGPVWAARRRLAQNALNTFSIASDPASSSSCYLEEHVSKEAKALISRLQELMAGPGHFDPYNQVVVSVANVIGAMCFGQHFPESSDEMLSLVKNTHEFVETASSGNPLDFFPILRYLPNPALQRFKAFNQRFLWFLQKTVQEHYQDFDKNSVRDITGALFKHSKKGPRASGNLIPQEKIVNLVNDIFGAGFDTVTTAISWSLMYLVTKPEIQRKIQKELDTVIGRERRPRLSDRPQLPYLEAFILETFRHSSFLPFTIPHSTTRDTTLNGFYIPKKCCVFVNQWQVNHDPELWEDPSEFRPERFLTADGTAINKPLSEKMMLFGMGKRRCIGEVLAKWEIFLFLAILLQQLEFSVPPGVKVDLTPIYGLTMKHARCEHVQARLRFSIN
How it was run: (§1)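 Probes hold 5–20 pmol P450 in 0.1 M Na-HEPES pH 7.4 with 60 mM KCl. C152 added from 0.5 or 4 mM acetone stock; reaction started with 500 μM NADPH (final), run 5 min at 30 °C with shaking. Quenched with isopropanol containing phenacetin internal standard, then centrifuged. C151 quantified by reverse-phase LC with ESI-positive MRM MS/MS (m/z 230.16→157.2). Michaelis–Menten or Hill fit; normalized per P450 (Supersomes) or CPR (HLM).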

CYP1A2 [3] = target: T2, CYP1A2; assay: C152 metabolism
CYP2C8 [4] = target: T3, CYP2C8 (Homo sapiens, UniProt P10632); assay: C152 metabolism
T3 sequence (P10632 1-490): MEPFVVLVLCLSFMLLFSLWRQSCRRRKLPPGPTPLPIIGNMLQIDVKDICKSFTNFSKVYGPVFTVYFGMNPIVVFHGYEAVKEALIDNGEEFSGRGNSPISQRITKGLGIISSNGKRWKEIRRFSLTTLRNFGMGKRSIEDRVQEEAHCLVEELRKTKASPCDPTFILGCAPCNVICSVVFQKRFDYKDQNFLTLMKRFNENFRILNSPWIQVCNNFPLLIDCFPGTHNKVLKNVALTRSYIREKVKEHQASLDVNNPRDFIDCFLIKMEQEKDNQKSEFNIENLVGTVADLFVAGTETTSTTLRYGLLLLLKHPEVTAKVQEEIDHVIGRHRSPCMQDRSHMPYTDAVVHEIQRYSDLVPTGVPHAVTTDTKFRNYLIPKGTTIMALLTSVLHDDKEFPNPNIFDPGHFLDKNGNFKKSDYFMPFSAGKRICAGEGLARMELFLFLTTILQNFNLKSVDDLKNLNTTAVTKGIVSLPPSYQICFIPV

CYP2C8 [5] = target: T3, CYP2C8; assay: Projected involvement in C152 metabolism in HLM
CYP3A5 = CYP3A5 (Homo sapiens, UniProt P20815); assay: C152 metabolism; conditions: for Specific rate: CYP3A5
How it was run: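 Human P450s in Supersomes that co-express human CPR and cytochrome b5. Reaction in 0.1 M Na-HEPES pH 7.4 with 60 mM KCl, stirred at 30 °C. C152 0.1–30 μM added from acetone stock; 200 μM NADPH starts it. Fluorescence rise read at 500 nm (isosbestic, mono-demethylation step). Rate is the linear slope over 3–5 min, scaled by the C151–C152 fluorescence difference. Michaelis–Menten or Hill fit, Vmax per P450, 2–6 runs; rate at 30 μM computed from fit.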

[6] = test system: human liver microsomes (HLM); assay: C152 metabolism
How it was run: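 Pooled 50-donor mixed-gender human liver microsomes. Continuous single-wavelength fluorimetry at 500 nm in 0.1 M Na-HEPES pH 7.4 with 60 mM KCl, stirred at 30 °C. C152 0.1–30 μM from acetone stock; 200 μM NADPH starts it. Linear slope over 3–5 min, scaled by the C151–C152 fluorescence difference. Normalized to CPR, measured as NADPH-dependent cytochrome c reduction rate. Michaelis–Menten or Hill fit, 2–6 runs.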

CYP2C19 [7] = target: T1, CYP2C19; assay: Formation of C151 from C152; conditions: SS(2C19)
How it was run: as §1

[8] = at saturation of all P450 species
[9] = at saturation of all P450 species, % TNR
[10] = C151 formed over total C152 metabolized
[11] = mol C151 formed per mol P450 per min
[12] = read-out: KM or S50 (Formation of C151, LC-MS), Michaelis-Menten fit

T1 sequence (P33261 whole entry): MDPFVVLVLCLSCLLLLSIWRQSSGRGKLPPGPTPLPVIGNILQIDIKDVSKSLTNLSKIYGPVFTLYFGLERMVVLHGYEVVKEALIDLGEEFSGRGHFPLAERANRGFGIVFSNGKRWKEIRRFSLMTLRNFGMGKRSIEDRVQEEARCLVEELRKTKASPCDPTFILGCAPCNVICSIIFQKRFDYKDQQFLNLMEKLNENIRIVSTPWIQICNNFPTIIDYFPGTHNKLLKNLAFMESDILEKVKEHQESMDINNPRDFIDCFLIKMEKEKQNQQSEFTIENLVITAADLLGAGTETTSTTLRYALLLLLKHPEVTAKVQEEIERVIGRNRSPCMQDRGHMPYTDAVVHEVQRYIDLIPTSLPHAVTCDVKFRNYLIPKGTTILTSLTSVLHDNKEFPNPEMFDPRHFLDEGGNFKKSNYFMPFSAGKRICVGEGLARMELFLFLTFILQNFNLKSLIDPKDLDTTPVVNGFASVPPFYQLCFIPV
Chain of CYP3A5 (P20815 whole entry): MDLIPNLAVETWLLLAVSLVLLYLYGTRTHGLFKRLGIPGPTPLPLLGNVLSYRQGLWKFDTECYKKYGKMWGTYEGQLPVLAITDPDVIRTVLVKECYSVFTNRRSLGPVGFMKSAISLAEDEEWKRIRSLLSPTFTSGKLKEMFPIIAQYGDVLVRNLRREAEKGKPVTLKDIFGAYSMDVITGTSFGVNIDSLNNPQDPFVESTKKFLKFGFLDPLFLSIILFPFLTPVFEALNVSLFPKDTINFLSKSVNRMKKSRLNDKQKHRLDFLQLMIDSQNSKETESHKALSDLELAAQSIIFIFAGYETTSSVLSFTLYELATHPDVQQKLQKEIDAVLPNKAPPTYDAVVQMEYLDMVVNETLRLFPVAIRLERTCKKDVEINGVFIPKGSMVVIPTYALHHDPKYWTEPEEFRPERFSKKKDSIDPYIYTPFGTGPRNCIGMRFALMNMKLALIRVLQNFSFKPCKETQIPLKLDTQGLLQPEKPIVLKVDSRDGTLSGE

CN(C)c1ccc2c(C(F)(F)F)cc(=O)oc2c1 [C152, 7-Dimethylamino-4-trifluromethylcoumarin] was tested, and the Normalized rate (CYP2C19 [1]; at 30 μM C152) was 0.026 min⁻¹, the Expected participation (CYP2C19 [1]; at 30 μM C152, % TNR) was 0.2% and 0.22% and the Normalized rate (CYP2C19 [1]; [8]) was 0.031 min⁻¹. The Expected participation (CYP2C19 [1]; [9]) was 0.24%, the “Fraction of C151 formed, LC-MS” value (CYP1A2 [2]; [10]) was 20% and 20±2% and the “Vmax (Formation of C151, LC-MS)” value (CYP1A2 [2]; [11]) was 0.98 ± 0.12 min⁻¹. The Km (CYP1A2 [2]; [12]) was 1700 ± 600 nM, the Specific rate (CYP1A2 [3]; CYP1A2, at 30 μM C152, calculated from fit parameters) was 4.5 min⁻¹ and the Specific rate (CYP1A2 [3]; CYP1A2, at saturation (Vmax in Supersomes)) was 5.0 min⁻¹. For the same molecule, the “C151 formed (both methods: LC-MS/MS and scanning fluorimetry)” value (CYP1A2 [3]; CYP1A2, fraction in total rate of C152 metabolism) was 20–25%, the “Vmax (C152 metabolism, fluorimetric assay)” value (CYP1A2 [3]; SS(1A2), mol C152 per mol P450 per min) was 5.0 ± 1.1 min⁻¹ and the “Fraction of C151 formed, Fluorimetry” value (CYP1A2 [3]; SS(1A2), scanning fluorimetry with PCA) was 26±7%. The Km (CYP1A2 [3]; read-out: KM or S50 (C152 metabolism, fluorimetric assay), SS(1A2), Michaelis-Menten fit, 30 °C, pH 7.4) was 2900 ± 1700 nM, the Specific rate (CYP2C8 [4]; CYP2C8, at 30 μM C152, calculated from fit parameters) was 1.9 min⁻¹ and the “N, Hill coefficient (C152 metabolism, fluorimetric assay)” value (CYP2C8 [4]; SS(2C8)) was 2.6±0.3. For the same molecule, the “Vmax (C152 metabolism, fluorimetric assay)” value (CYP2C8 [4]; SS(2C8), mol C152 per mol P450 per min) was 2.6 ± 0.8 min⁻¹, the Km (CYP2C8 [4]; read-out: KM or S50 (C152 metabolism, fluorimetric assay), SS(2C8), Hill fit (S50), 30 °C, pH 7.4) was 12 ± 6 µM and the Normalized rate (CYP2C8 [5]; at 30 μM C152) was 0.020 min⁻¹. The Expected participation (CYP2C8 [5]; at 30 μM C152, % TNR) was 0.16%, the Normalized rate (CYP2C8 [5]; [8]) was 0.022 min⁻¹ and the Expected participation (CYP2C8 [5]; [9]) was 0.17%. For the same molecule, the Specific rate (CYP3A5; at 30 μM C152, calculated from fit parameters) was 9.5 min⁻¹, the Specific rate (CYP3A5; at saturation (Vmax in Supersomes)) was 15.3 min⁻¹ and the “Vmax (C152 metabolism, fluorimetric assay)” value (CYP3A5; SS(3A5), mol C152 per mol P450 per min) was 15 ± 4 min⁻¹. The Km (CYP3A5; read-out: KM or S50 (C152 metabolism, fluorimetric assay), SS(3A5), Michaelis-Menten fit, 30 °C, pH 7.4) was 19 ± 9 µM, the “N, Hill coefficient (C152 metabolism, fluorimetric assay)” value [6] was 1.8±0.3 and the “Vmax (C152 metabolism, fluorimetric assay)” value ([6]; normalized per concentration of CPR) was 58 ± 24 min⁻¹. The Km ([6]; read-out: KM or S50 (C152 metabolism, fluorimetric assay), Hill fit (S50), 30 °C, pH 7.4) was 4.5 ± 1.5 µM, the “Fraction of C151 formed, Fluorimetry” value ([6]; scanning fluorimetry with PCA) was 5.7±2.0% and the “Fraction of C151 formed, LC-MS” value (CYP2C19 [7]; [10]) was 5.6±0.4%. For the same molecule, the “Vmax (Formation of C151, LC-MS)” value (CYP2C19 [7]; [11]) was 0.43 ± 0.03 min⁻¹ and the Km (CYP2C19 [7]; [12]) was 6.7 ± 1.5 µM.
